Data published in ChEMBL document CHEMBL1145162, “6-aryl-8H-indeno[1,2-d]thiazol-2-ylamines: A1 adenosine receptor agonist allosteric enhancers having improved potency” (J Med Chem, 2005).

How the values were obtained:
[1] = target: T1, Adenosine receptor A1 (Homo sapiens) (UniProt P30542); assay: Inhibition of human adenosine receptor A1 at 10 uM
T1 sequence (whole entry): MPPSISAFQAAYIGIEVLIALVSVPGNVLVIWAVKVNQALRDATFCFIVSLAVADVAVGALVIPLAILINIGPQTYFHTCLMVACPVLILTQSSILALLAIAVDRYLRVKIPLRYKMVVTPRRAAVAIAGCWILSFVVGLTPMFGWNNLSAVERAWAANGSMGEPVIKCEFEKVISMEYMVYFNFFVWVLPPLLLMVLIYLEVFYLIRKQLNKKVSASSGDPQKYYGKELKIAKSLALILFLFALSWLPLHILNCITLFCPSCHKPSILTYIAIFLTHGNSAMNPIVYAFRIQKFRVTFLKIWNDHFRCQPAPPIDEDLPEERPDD
Summary of the method: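 CHO-K1 hA1AR membranes at 0.5 mg/mL in 10 mM HEPES pH 7.4 with 1 mM EDTA, 1 U/mL adenosine deaminase, 5 mM MgCl2 and 2 nM [3H]CPX. Mixed 1:1 with buffer containing 20 μM enhancer. Equilibrium 3 h at room temperature; 100 μM NECA defined nonspecific binding. Inhibition expressed relative to control specific binding; duplicate assays.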

Adenosine receptor A1 = target: T2, Adenosine receptor A1 (Homo sapiens, UniProt P30542); assay: Antagonist activity against adenosine A1 receptor; format: functional; set-up: concentration or dose not given beside the values
T2 sequence (P30542 whole entry): T1 sequence (whole entry)
Summary of the method: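 Equilibrium binding on CHO-K1 hA1AR membranes (15 μg) in 10 mM HEPES pH 7.4, 1 mM EDTA, 1 U/mL adenosine deaminase, 4 nM [3H]CPX. Mixed with an equal volume of 200 μM enhancer in HEPES–10% DMSO; 200 μM NECA for nonspecific binding. Incubated 3 h at room temperature, then filtered.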

[2] = target: T1, Adenosine receptor A1 (Homo sapiens); assay: In vitro allosteric enhancer (AE) activity for adenosine A1 receptor maximal score from curve fitting
[3] = target: T1, Adenosine receptor A1 (Homo sapiens); assay: In vitro allosteric enhancer (AE) activity for adenosine A1 receptor at 50 uM
Summary of the method: (§1)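 Single-point screen on membranes from CHO-K1 cells stably expressing hA1AR. Candidate enhancer was added at 50 μM final for 5 min. Dissociation was then started with 8-cyclopentyltheophylline plus GTPγS and run 10 min. Score = % specific agonist binding remaining; two to three assays, each in triplicate.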

[4] = target: T3, Adenosine receptor A1 (Rattus norvegicus) (UniProt P25099); assay: Allosteric enhancer (AE) activity against rat adenosine A1 receptor at 50 uM
T3 sequence (whole entry): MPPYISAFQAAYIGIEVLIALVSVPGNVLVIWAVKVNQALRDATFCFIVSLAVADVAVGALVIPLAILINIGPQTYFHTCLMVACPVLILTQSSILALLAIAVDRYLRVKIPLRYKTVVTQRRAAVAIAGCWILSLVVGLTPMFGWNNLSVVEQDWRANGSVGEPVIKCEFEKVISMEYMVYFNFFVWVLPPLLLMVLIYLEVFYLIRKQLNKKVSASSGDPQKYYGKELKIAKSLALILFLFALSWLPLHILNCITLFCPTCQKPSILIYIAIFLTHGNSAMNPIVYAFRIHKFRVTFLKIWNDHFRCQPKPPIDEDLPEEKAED

[5] = target: T4, Adenosine receptor A3 (Homo sapiens) (UniProt P0DMS8); assay: In vitro allosteric enhancer (AE) activity for adenosine A3 receptor at 50 uM
T4 sequence (whole entry): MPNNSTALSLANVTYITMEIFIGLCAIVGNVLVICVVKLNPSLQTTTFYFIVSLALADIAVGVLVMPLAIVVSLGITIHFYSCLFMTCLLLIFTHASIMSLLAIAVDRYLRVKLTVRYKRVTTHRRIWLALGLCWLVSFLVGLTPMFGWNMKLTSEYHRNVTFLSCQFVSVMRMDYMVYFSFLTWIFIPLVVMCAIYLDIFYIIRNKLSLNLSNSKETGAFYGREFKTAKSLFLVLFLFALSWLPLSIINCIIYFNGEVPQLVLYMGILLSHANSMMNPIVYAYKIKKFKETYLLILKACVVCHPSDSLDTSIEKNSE

[6] = target: T1, Adenosine receptor A1 (Homo sapiens); assay: Allosteric enhancer (AE) activity against human adenosine A1 receptor at 50 uM; summary of the method: as §1
[7] = target: T4, Adenosine receptor A3 (Homo sapiens); assay: Inhibition of human adenosine receptor A3 at 10 uM
[8] = target: Adenosine receptor A2a (Homo sapiens) (UniProt P29274); assay: In vitro allosteric enhancer (AE) activity for adenosine A2A receptor at 50 uM
Adenosine receptor A2a (Homo sapiens), sequence (P29274 whole entry): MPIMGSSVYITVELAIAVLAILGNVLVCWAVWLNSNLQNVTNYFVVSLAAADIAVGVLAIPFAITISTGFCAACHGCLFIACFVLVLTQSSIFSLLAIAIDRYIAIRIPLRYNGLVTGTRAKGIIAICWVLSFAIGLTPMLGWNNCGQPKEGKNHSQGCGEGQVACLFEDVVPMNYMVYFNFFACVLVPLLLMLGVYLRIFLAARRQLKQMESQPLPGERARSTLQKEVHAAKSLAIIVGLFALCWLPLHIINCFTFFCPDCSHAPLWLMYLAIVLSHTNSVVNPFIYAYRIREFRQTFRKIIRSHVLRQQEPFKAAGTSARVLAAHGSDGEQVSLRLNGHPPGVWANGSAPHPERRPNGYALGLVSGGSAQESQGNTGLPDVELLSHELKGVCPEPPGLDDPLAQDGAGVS

For COc1ccc(-c2ccc3c(c2)Cc2sc(N)nc2-3)cc1OC, the inhibition [1] was 18.8%, the Inhibition (Adenosine receptor A1) was 19.2% and the Allosteric enhancer (AE) [2] was 82.7%. For the same compound, the Alloste ic enhan er (AE) [3] was 82%, the Alloste ic enhan er (AE) [4] was 39.1% and the Alloste ic enhan er (AE) [5] was 10.1%. It also gave an Alloste ic enhan er (AE) [6] of 83.9%, an inhibition [7] of 45% and an Alloste ic enhan er (AE) [8] of 0.2%.
